The assay deals with T1, Type-1 angiotensin II receptor A (Rattus norvegicus, UniProt P25095).
T1 sequence (P25095 whole entry): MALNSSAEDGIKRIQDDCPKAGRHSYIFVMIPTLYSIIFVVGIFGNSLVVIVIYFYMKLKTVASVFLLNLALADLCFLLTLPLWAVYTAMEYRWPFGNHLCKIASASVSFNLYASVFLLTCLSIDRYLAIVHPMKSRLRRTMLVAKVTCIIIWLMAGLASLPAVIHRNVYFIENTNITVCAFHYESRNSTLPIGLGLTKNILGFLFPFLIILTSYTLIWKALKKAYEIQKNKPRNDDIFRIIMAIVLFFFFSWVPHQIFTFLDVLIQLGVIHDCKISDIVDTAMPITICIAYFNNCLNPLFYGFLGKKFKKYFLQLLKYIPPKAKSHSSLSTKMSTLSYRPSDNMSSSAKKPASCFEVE
The experiment in a line: Displacement of [125I]-Ang II from Angiotensin 2 type-1A receptor in rat vascular smooth muscle cells after 150 mins by gamma counting method. The method in brief:
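Rat vascular smooth muscle cells (passages 3–6) were seeded at 10⁶ cells/well and grown at 37 °C in 5% CO₂. Nonspecific binding was taken with 1 µM Ang II. Cells were washed three times, lysed 10 min in 0.1 M NaOH, and bound radioactivity was gamma counted.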
On the technique in general: Displacement assays read how much labelled ligand stays bound in the presence of the test substance.

From ChEMBL document CHEMBL3784931, “Synthesis and evaluation of novel angiotensin II receptor 1 antagonists as anti-hypertension drugs” (Bioorg Med Chem, 2016) come the findings set out here.

The IC50 is the concentration needed to halve the response being measured. Low values mean greater potency in that assay, high ones weaker potency in that assay. By Ki is commonly meant a dissociation constant, usually derived from enzyme kinetics or from competition with a known ligand. Higher therefore signals weaker binding.

`CCCCc1nc(Cl)c(CO)n1Cc1ccc(-c2ccccc2-c2noc(=O)[nH]2)cc1`: the IC50 came to 5.94 nM and affinity was put at a Ki of 4.3 nM.
